Assay results: ChEMBL document CHEMBL4261600 (Eur J Med Chem, 2018)
Calls of active or inactive are those of the source.

Key:
[1] = test system: HL-60; assay: Induction of apoptosis in human HL60 cells assessed as decrease in XIAP level up to 3 uM after 2 hrs by immunoblotting analysis; type: functional, cell-based
[2] = Cmax in beagle dog at 10 mg/kg, po by LC-MS/MS analysis; type: ADME, organism-based, Canis lupus familiaris; set-up: dose 10 mg/kg, route oral; details: in vivo
[3] = AUC (0 to infinity) in Sprague-Dawley rat at 20 mg/kg, po by LC-MS/MS analysis; type: ADME, organism-based; set-up: dose 20 mg/kg, route oral, time infinity; details: in vivo
In short: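 Non-compartmental PK. Male SD rats 190-210 g, mice and beagle dogs acclimatized one week, fasted 12 h with water, split into iv and po groups (mice 48, rats 6, dogs 6). iv 3/3/2 mg/kg (mice/rats/dogs); po 10/20/10 mg/kg; vehicle DMSO in 5% glucose water. Blood at 2 or 5 to 720 min; plasma protein-precipitated with methanol, caffeine internal standard, LC-MS/MS.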

[4] = test system: Tyrosine-protein kinase ABL1 (Homo sapiens), P00519 [F317I]; assay: Binding affinity to human non-phosphorylated ABL1 F317I mutant (S229 to K512 residues) expressed in mammalian expression system assessed as remaining unbound target protein level at 1000 nM by Kinomescan method relative to control
In short: (§1)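 KINOMEscan competition-binding profiling across the panel of 468 kinases and mutants, with inhibitor tested at 1 μM. Binding is expressed as percent of control, with DMSO as the reference control.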

[5] = biological target: Atypical kinase COQ8A, mitochondrial (Homo sapiens) (UniProt Q8NI60); assay: Binding affinity to wild-type human […] length ADCK3 (M280 to Q647 residues) expressed in bacterial expression system assessed as remaining unbound target protein level at 1000 nM by Kinomescan method relative to control
In short: (§2)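 Single-point competition binding screen across a panel of 468 kinases and mutants, with the inhibitor at 1 μM. Binding is read out as percent of a DMSO control, and targets below 1 percent control were classed as strong binders.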

[6] = test system: ALK tyrosine kinase receptor (Homo sapiens), Q9UM73 [L1196M]; assay: Binding affinity to wild-type human partial length ALK L1196M mutant (I1088 to E1409 residues) expressed in mammalian expression system assessed as remaining unbound target protein level at 1000 nM by Kinomescan method relative to control
In short: (§3)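 Profiled in a KINOMEscan binding panel with the inhibitor at a single concentration of 1 μM. Binding to each kinase was read out as percent of control, relative to a DMSO control. Strong binders were defined as those with a percent control value below 1.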

[7] = biological target: 5'-AMP-activated protein kinase catalytic subunit alpha-1 (Homo sapiens) (UniProt Q13131); assay: Binding affinity to wild-type human partial length AMPK alpha1 (M1 to E306 residues) expressed in bacterial expression system assessed as remaining unbound target protein level at 1000 nM by Kinomescan method relative to control
In short: (§4)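 KINOMEscan competition binding profile across a panel of 468 kinases and mutants, with the inhibitor tested at a single concentration of 1 μM. Binding is reported as percent of control, meaning signal relative to a DMSO control.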

[8] = biological target: Aurora kinase A (Homo sapiens) (UniProt O14965); assay: Binding affinity to wild-type human partial length AURKA (E122 to K401 residues) expressed in mammalian expression system assessed as remaining unbound target protein level at 1000 nM by Kinomescan method relative to control; in short: as §3
[9] = biological target: Aurora kinase B (Homo sapiens) (UniProt Q96GD4); assay: Binding affinity to wild-type human partial length AURKB (D25 to A303 residues) expressed in mammalian expression system assessed as remaining unbound target protein level at 1000 nM by Kinomescan method relative to control; in short: as §3
[10] = biological target: Serine/threonine-protein kinase Chk1 (Homo sapiens) (UniProt O14757); assay: Binding affinity to wild-type human partial length CHEK1 (M1 to G289 residues) expressed in bacterial expression system assessed as remaining unbound target protein level at 1000 nM by Kinomescan method relative to control; in short: as §4
[11] = biological target: Death-associated protein kinase 2 (Homo sapiens) (UniProt Q9UIK4); assay: Binding affinity to wild-type human full length DAPK2 (M1 to S370 residues) expressed in bacterial expression system assessed as remaining unbound target protein level at 1000 nM by Kinomescan method relative to control; in short: as §4
[12] = biological target: Serine/threonine-protein kinase MRCK gamma (Homo sapiens) (UniProt Q6DT37); assay: Binding affinity to wild-type human partial length DMPK2 (S46 to S408 residues) expressed in bacterial expression system assessed as remaining unbound target protein level at 1000 nM by Kinomescan method relative to control
[13] = test system: Fibroblast growth factor receptor 3 (Homo sapiens), P22607 [G697C]; assay: Binding affinity to human partial length FGFR3 G697C mutant (R442 to S771 residues) expressed in bacterial expression system assessed as remaining unbound target protein level at 1000 nM by Kinomescan method relative to control; in short: as §1
[14] = test system: Mast/stem cell growth factor receptor Kit (Homo sapiens), P10721 [D816H]; assay: Binding affinity to human partial length KIT D816H mutant (I571 to D952 residues) expressed in mammalian expression system assessed as remaining unbound target protein level at 1000 nM by Kinomescan method relative to control; in short: as §1
[15] = biological target: MAP kinase-interacting serine/threonine-protein kinase 1 (Homo sapiens) (UniProt Q9BUB5); assay: Binding affinity to wild-type human full length MKNK1 (M1 to L424 residues) expressed in mammalian expression system assessed as remaining unbound target protein level at 1000 nM by Kinomescan method relative to control; in short: as §2
[16] = biological target: Phosphorylase b kinase gamma catalytic chain, skeletal muscle/heart isoform (Homo sapiens) (UniProt Q16816); assay: Binding affinity to wild-type human full length PHKG1 (M1 to Y387 residues) expressed in bacterial expression system assessed as remaining unbound target protein level at 1000 nM by Kinomescan method relative to control; in short: as §4
[17] = biological target: Receptor-interacting serine/threonine-protein kinase 1 (Homo sapiens) (UniProt Q13546); assay: Binding affinity to wild-type human partial length RIPK1 (M1 to K305 residues) expressed in bacterial expression system assessed as remaining unbound target protein level at 1000 nM by Kinomescan method relative to control
[18] = biological target: Ribosomal protein S6 kinase alpha-5 (Homo sapiens) (UniProt O75582); assay: Binding affinity to wild-type human partial length C-terminal RPS6KA5 kinase domain 2 (V390 to T718 residues) expressed in bacterial expression system assessed as remaining unbound target protein level at 1000 nM by Kinomescan method relative to control; in short: as §3
[19] = biological target: Phosphatidylinositol 3-kinase catalytic subunit type 3 (Homo sapiens) (UniProt Q8NEB9); assay: Binding affinity to wild-type human partial length VPS34 (S282 to H879 residues) expressed in mammalian expression system assessed as remaining unbound target protein level at 1000 nM by Kinomescan method relative to control
[20] = biological target: Tyrosine-protein kinase ZAP-70 (Homo sapiens) (UniProt P43403); assay: Binding affinity to wild-type human partial length ZAP70 (D20 to G299 residues) expressed in mammalian expression system assessed as remaining unbound target protein level at 1000 nM by Kinomescan method relative to control
[21] = species: Homo sapiens; assay: Selectivity ratio of IC50 for recombinant GST-tagged inactive state of human CDK11 to IC50 for recombinant full length His-tagged human CDK9/CyclinT1

Serine/threonine-protein kinase Chk1 (Homo sapiens), sequence (O14757 whole entry, the tested form may be a part): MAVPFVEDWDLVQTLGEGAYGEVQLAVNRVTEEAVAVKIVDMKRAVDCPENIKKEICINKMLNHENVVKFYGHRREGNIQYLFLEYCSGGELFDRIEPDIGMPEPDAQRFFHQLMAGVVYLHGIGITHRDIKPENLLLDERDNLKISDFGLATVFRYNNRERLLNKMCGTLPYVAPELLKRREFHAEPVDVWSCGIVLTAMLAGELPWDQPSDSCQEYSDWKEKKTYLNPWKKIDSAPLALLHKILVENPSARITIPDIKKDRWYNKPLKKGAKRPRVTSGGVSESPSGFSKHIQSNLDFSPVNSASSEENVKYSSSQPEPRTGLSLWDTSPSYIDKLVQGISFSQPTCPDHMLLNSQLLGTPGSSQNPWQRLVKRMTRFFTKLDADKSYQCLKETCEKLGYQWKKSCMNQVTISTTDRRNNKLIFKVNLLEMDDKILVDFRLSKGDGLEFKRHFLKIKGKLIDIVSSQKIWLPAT
Atypical kinase COQ8A, mitochondrial (Homo sapiens), sequence (Q8NI60 163-647 limits assumed): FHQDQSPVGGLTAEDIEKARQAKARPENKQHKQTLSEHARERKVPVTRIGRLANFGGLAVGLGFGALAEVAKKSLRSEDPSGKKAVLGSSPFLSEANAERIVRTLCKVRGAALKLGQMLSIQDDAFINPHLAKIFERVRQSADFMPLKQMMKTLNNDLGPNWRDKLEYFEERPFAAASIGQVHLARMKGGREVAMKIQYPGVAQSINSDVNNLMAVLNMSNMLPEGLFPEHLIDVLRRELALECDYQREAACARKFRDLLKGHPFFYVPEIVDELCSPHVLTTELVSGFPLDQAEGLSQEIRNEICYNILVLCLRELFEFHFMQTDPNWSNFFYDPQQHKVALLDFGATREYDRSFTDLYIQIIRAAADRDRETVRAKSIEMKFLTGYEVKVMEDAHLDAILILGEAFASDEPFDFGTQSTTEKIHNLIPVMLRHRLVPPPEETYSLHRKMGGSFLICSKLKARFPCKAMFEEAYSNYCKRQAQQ
Mast/stem cell growth factor receptor Kit (Homo sapiens), P10721 [D816H], sequence (P10721 whole entry D816H, the tested form may be a part): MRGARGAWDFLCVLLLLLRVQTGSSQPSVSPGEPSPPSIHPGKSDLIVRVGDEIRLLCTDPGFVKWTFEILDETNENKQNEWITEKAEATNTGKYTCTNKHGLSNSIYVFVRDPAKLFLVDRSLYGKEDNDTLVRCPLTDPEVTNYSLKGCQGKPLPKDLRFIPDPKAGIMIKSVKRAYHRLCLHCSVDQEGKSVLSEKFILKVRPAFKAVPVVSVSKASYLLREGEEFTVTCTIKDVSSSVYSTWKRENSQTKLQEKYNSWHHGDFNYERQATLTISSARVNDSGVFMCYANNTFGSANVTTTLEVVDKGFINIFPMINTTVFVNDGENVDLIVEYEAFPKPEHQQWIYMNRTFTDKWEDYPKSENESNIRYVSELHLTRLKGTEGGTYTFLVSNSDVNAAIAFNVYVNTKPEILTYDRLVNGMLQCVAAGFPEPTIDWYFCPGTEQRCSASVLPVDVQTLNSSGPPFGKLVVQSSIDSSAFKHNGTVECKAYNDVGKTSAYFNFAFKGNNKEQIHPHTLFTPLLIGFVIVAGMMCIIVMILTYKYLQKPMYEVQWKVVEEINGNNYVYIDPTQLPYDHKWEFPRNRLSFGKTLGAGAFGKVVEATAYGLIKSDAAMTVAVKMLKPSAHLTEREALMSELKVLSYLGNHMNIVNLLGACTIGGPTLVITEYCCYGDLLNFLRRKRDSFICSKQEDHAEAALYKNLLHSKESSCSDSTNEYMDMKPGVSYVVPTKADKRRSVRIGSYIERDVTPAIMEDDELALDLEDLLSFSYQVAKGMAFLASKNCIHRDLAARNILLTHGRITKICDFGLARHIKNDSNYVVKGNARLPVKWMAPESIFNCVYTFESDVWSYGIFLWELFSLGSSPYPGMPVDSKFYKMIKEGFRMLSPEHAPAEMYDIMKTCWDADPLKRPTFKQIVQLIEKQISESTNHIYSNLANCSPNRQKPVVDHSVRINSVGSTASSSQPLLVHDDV
Fibroblast growth factor receptor 3 (Homo sapiens), P22607 [G697C], sequence (P22607 whole entry G697C, the tested form may be a part): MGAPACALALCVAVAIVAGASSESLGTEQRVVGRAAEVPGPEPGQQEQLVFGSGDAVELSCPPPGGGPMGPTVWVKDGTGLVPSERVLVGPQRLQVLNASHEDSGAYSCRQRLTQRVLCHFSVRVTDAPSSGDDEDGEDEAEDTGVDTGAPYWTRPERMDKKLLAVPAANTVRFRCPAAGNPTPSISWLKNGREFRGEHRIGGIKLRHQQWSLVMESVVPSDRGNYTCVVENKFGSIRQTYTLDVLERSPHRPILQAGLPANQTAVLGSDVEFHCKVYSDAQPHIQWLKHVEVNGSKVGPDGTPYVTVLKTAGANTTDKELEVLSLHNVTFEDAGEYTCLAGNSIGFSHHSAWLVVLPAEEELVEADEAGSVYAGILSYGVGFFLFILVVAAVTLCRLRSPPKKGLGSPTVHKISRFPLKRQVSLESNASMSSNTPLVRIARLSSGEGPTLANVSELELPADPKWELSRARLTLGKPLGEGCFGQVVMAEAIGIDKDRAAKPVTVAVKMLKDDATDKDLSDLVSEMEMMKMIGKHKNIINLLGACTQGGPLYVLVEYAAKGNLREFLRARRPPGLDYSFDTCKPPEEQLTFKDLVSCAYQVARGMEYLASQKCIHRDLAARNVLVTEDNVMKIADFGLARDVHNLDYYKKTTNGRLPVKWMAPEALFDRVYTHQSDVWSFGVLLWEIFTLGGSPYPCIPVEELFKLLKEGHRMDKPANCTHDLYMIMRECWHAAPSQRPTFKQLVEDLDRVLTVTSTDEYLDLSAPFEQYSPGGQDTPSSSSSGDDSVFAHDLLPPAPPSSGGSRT
Receptor-interacting serine/threonine-protein kinase 1 (Homo sapiens), sequence (Q13546 whole entry, the tested form may be a part): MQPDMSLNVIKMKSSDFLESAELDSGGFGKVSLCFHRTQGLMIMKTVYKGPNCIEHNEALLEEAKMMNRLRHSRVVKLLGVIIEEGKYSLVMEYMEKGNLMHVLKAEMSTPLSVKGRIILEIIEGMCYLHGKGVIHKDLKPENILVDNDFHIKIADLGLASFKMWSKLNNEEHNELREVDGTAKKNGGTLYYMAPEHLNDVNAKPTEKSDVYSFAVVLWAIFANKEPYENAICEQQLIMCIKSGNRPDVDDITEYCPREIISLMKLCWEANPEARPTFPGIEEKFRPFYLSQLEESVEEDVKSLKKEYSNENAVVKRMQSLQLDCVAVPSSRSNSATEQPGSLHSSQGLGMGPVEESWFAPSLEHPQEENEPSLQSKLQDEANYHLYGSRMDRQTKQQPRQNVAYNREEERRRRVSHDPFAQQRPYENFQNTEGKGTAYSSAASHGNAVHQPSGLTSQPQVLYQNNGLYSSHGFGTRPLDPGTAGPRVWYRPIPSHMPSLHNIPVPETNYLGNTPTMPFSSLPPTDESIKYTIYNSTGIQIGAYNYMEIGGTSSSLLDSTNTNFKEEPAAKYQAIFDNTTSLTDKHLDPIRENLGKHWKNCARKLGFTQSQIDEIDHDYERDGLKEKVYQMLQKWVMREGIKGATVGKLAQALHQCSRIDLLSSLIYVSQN
Death-associated protein kinase 2 (Homo sapiens), sequence (Q9UIK4 whole entry, looked up, the tested form may be a part): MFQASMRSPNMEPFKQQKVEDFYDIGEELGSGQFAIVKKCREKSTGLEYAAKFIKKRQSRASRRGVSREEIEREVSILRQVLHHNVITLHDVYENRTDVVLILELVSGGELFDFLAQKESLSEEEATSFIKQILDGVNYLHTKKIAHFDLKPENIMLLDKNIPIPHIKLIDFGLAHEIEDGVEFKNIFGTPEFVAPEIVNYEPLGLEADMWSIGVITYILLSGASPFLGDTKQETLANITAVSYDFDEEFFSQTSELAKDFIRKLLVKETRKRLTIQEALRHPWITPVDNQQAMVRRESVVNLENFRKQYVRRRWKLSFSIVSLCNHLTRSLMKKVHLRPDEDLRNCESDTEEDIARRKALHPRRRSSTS
5'-AMP-activated protein kinase catalytic subunit alpha-1 (Homo sapiens), sequence (Q13131 whole entry, looked up, the tested form may be a part): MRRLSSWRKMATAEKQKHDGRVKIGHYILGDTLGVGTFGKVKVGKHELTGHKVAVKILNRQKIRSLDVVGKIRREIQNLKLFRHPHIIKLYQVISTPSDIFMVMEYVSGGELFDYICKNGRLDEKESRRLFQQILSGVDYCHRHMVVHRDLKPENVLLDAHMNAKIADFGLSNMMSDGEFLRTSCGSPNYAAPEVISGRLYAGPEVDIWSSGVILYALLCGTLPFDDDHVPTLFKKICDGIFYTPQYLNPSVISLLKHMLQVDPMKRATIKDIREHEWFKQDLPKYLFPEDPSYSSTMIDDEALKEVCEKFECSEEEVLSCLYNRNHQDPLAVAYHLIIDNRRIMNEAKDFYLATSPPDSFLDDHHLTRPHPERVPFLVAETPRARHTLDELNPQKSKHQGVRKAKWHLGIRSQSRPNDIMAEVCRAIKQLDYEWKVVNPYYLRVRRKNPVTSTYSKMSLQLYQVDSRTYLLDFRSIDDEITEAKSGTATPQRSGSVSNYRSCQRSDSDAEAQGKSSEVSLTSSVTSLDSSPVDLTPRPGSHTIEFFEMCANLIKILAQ
Aurora kinase A (Homo sapiens), sequence (O14965 whole entry, the tested form may be a part): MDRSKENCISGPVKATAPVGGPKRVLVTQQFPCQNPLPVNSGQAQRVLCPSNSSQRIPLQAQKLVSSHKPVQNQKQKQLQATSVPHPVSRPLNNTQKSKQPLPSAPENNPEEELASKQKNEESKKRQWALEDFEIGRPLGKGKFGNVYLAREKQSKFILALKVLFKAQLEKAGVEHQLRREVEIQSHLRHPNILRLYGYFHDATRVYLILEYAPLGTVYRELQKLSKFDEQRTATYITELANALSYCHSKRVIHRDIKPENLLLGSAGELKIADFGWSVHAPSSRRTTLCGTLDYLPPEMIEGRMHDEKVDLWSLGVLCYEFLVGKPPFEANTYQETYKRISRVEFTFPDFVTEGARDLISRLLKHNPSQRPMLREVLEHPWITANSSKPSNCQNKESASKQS

In the case of `COCCN[C@H]1CC[C@H](Nc2cc(-c3csc(NCC4(C#N)CCOCC4)n3)c(Cl)cn2)CC1`, the Activity [1] was “inactive”, the Cmax [2] was 771 ng/mL and the AUC(0-inf) [3] was 1990 ng·h/mL. The Activity [4] was 90%, the Activity [5] was 88% and the Activity [6] was 78%. It also gave an Activity [7] of 94%, an Activity [8] of 100% and an Activity [9] of 100%. For the same compound, the Activity [10] was 91%, the Activity [11] was 95% and the Activity [12] was 92%. The Activity [13] was 60%, the Activity [14] was 72% and the Activity [15] was 100%. The Activity [16] was 69%, the Activity [17] was 79% and the Activity [18] was 76%. The Activity [19] was 95%, the Activity [20] was 79% and the Ratio IC50 [21] was over 1000.
